# Data published in ChEMBL document CHEMBL4049392, “New azole derivatives showing antimicrobial effects and their mechanism of antifungal activity by molecular modeling studies” (Eur J Med Chem, 2017).
# Assays:
# Enterococcus faecalis = assay: Antibacterial activity against Enterococcus faecalis ATCC 29212 after 18 to 24 hrs by broth microdilution method; type: functional
# How it was run: (§1)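 CLSI broth microdilution in Mueller Hinton broth, with inoculum from 24 h Mueller Hinton agar subcultures, final about 5 10^5 cfu/mL. Compounds were dissolved in DMSO and tested as twofold dilutions in wells. Plates were incubated at 35 °C for 18–24 h. MIC was read as the lowest concentration completely inhibiting visible growth. Ciprofloxacin was the reference.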
# Escherichia coli = assay: Antibacterial activity against Escherichia coli ATCC 25922 after 18 to 24 hrs by broth microdilution method; type: functional; how it was run: as §1
# Staphylococcus aureus = assay: Antibacterial activity against Staphylococcus aureus ATCC 29213 after 18 to 24 hrs by broth microdilution method; type: functional; how it was run: as §1
# [1] = Cytotoxicity against human U937 cells assessed as cell viability at 10 to 100 ug/ml after 48 hrs by MTT assay relative to control; type: cell-based, U-937; conditions: read-out: Activity
# How it was run: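 U937 human monocytic cells, 4 10^3 per well in RPMI-1640 with 10% FBS, L-glutamine, penicillin and streptomycin, at 37 °C and 5% CO2. Compounds in DMSO were added at five final concentrations for 48 h, in triplicate. MTT was added for 4 h, formazan was dissolved overnight in SDS/23% DMF, and OD was read at 570 nm. Results are % reduction in viable cells versus control.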
# Pichia kudriavzevii = assay: Anti-fungal activity against Candida krusei ATCC 6258 after 48 hrs by broth microdilution method; type: functional; conditions: ATCC 6258, 48 h
# How it was run: (§2)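 CLSI broth microdilution in RPMI 1640 (with glutamine, without bicarbonate) buffered to pH 7.0 with MOPS. Inoculum was prepared from 24 h Sabouraud dextrose agar subcultures, final 0.5 to 2.5 10^3 cfu/mL. Twofold dilutions were made from DMSO stocks. Incubated 35 °C for 48 h. MIC was the lowest concentration with no visible growth; for the fluconazole reference, MIC was taken at about 80% growth inhibition versus control.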
# Candida albicans [2] = assay: Anti-fungal activity against Candida albicans ATCC 90028 after 48 hrs by broth microdilution method; type: functional; conditions: ATCC 90028, 48 h; how it was run: as §2
# Pseudomonas aeruginosa = assay: Antibacterial activity against Pseudomonas aeruginosa ATCC 27853 after 18 to 24 hrs by broth microdilution method; type: functional; how it was run: as §1
# Candida parapsilosis = assay: Anti-fungal activity against Candida parapsilosis ATCC 90018 after 48 hrs by broth microdilution method; type: functional; conditions: Lodderomyces parapsilosis, ATCC 90018, 48 h; how it was run: as §2
# Nakaseomyces glabratus = assay: Anti-fungal activity against drug-resistant Candida glabrata after 48 hrs by broth microdilution method; type: functional
# How it was run: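 Clinical resistant C. glabrata isolate, stored frozen in glycerol and subcultured twice on Sabouraud dextrose agar. CLSI broth microdilution in RPMI 1640 (glutamine, no bicarbonate) buffered to pH 7.0 with MOPS. Inoculum from 24 h subcultures, final 0.5 to 2.5 x10^3 cfu/mL. DMSO-dissolved compounds in twofold dilutions, 35 C for 48 h. MIC is the lowest concentration giving complete visual growth inhibition; fluconazole reference read at about 80% inhibition.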
# Candida albicans [3] = assay: Antibiofilm activity against Candida albicans SC5314 after 24 hrs by spectrophotometric method; type: functional
# How it was run: (§3)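 Biofilms were grown on Calgary device pegs from a 10^6 cfu/mL inoculum for 24 h at 37 °C. Pegs were rinsed in saline, then challenged with twofold dilutions for 24 h at 35 °C. Biofilm was recovered by 5 min sonication into RPMI 1640 with 2% glucose and incubated overnight. OD was read at 550 nm plus visual turbidity. MBEC was the lowest concentration preventing regrowth. MBIC was the minimum concentration preventing initial biofilm formation, judged by visual turbidity.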
# Candida albicans [4] = assay: Antibiofilm activity against Candida albicans SC5314 after 24 hrs by turbidity assay; type: functional; how it was run: as §3
Structure (SMILES),MIC (Enterococcus faecalis),MIC (Escherichia coli),MIC (Staphylococcus aureus),viability at 48 h [1],MIC (Pichia kudriavzevii),MIC (Candida albicans [2]),MIC (Pseudomonas aeruginosa),MIC (Candida parapsilosis),MIC (Nakaseomyces glabratus),MBEC (Candida albicans [3]),MBIC (Candida albicans [4])
Cl.O=C(Cc1ccccc1)OC(Cn1ccnc1)c1ccc(Cl)cc1 (stereo not drawn),256 µg/mL,256 µg/mL,16 µg/mL,70 to 80%,4 µg/mL,0.5 µg/mL,256 µg/mL,2 µg/mL,4 µg/mL,–,–
Cl.O=C(OC(Cn1ccnc1)c1ccc(Cl)cc1)c1ccc(-c2ccccc2)cc1 (stereo not drawn),256 µg/mL,512 µg/mL,512 µg/mL,70 to 80%,4 µg/mL,0.25 µg/mL,256 µg/mL,0.25 µg/mL,4 µg/mL,512 µg/mL,4 µg/mL
CCCCC(=O)OC(Cn1ccnc1)c1ccc(Cl)cc1.Cl (stereo not drawn),128 µg/mL,512 µg/mL,32 µg/mL,70 to 80%,8 µg/mL,0.5 µg/mL,256 µg/mL,0.5 µg/mL,0.25 µg/mL,1024 µg/mL,8 µg/mL
Cl.O=C(OC(Cn1ccnc1)c1ccccc1)c1ccc(-c2ccccc2)cc1 (stereo not drawn),128 µg/mL,512 µg/mL,512 µg/mL,70 to 80%,8 µg/mL,0.125 µg/mL,256 µg/mL,0.125 µg/mL,2 µg/mL,1024 µg/mL,8 µg/mL
Cl.O=C(CCC(=O)c1ccccc1)OC(Cn1ccnc1)c1ccc(Cl)cc1 (stereo not drawn),256 µg/mL,256 µg/mL,8 µg/mL,70 to 80%,16 µg/mL,4 µg/mL,256 µg/mL,4 µg/mL,32 µg/mL,–,–
CCCCC(=O)OC(Cn1ccnc1)c1ccccc1.Cl (stereo not drawn),128 µg/mL,512 µg/mL,256 µg/mL,–,32 µg/mL,8 µg/mL,256 µg/mL,8 µg/mL,32 µg/mL,–,–
CCC(=O)OC(Cn1ccnc1)c1ccc(Cl)cc1.Cl (stereo not drawn),256 µg/mL,512 µg/mL,256 µg/mL,70 to 80%,32 µg/mL,4 µg/mL,256 µg/mL,4 µg/mL,32 µg/mL,–,–
Cl.O=C(OC(Cn1ccnc1)c1ccc(Cl)cc1)c1ccccc1 (stereo not drawn),512 µg/mL,512 µg/mL,128 µg/mL,70 to 80%,32 µg/mL,4 µg/mL,256 µg/mL,2 µg/mL,16 µg/mL,–,–
Cl.O=C(/C=C/c1ccccc1)OC(Cn1ccnc1)c1ccccc1 (stereo not drawn),64 µg/mL,512 µg/mL,8 µg/mL,70 to 80%,16 µg/mL,1 µg/mL,256 µg/mL,1 µg/mL,8 µg/mL,1024 µg/mL,8 µg/mL
Cl.O=C(/C=C/c1ccccc1)OC(Cn1ccnc1)c1ccc(Cl)cc1 (stereo not drawn),256 µg/mL,512 µg/mL,1020 µg/mL,70 to 80%,16 µg/mL,4 µg/mL,256 µg/mL,2 µg/mL,2 µg/mL,–,–
Cl.O=C(CCCc1ccccc1)OC(Cn1ccnc1)c1ccc(Cl)cc1 (stereo not drawn),128 µg/mL,512 µg/mL,128 µg/mL,70 to 80%,8 µg/mL,2 µg/mL,512 µg/mL,2 µg/mL,8 µg/mL,–,–
CC(C)CC(=O)OC(Cn1ccnc1)c1ccc(Cl)cc1.Cl (stereo not drawn),128 µg/mL,512 µg/mL,32 µg/mL,70 to 80%,4 µg/mL,0.25 µg/mL,256 µg/mL,0.25 µg/mL,1 µg/mL,1024 µg/mL,8 µg/mL
CC(C)CC(=O)OC(Cn1ccnc1)c1ccccc1.Cl (stereo not drawn),128 µg/mL,512 µg/mL,256 µg/mL,–,32 µg/mL,2 µg/mL,256 µg/mL,2 µg/mL,> 32 µg/mL,–,–
C/C=C/C=C/C(=O)OC(Cn1ccnc1)c1ccc(Cl)cc1.Cl (stereo not drawn),128 µg/mL,512 µg/mL,16 µg/mL,70 to 80%,8 µg/mL,0.5 µg/mL,256 µg/mL,1 µg/mL,4 µg/mL,1024 µg/mL,8 µg/mL
CCCC(=O)OC(Cn1ccnc1)c1ccc(Cl)cc1.Cl (stereo not drawn),256 µg/mL,512 µg/mL,64 µg/mL,70 to 80%,4 µg/mL,0.5 µg/mL,256 µg/mL,1 µg/mL,16 µg/mL,1024 µg/mL,>32 µg/mL
Cl.O=C(OC(Cn1ccnc1)c1ccc(Cl)cc1)C1CCCCC1 (stereo not drawn),512 µg/mL,256 µg/mL,256 µg/mL,70 to 80%,8 µg/mL,1 µg/mL,1020 µg/mL,1 µg/mL,0.5 µg/mL,512 µg/mL,8 µg/mL
